# Assay: Toxicity liver stage against HepG2, at 10uM
# Assay type: cell-based
# Design: test concentration 10 uM, cell line HepG2-A16-CD81EGFP
# Details: human, HepG2-A16-CD81EGFP cells; read-out: INHIBITION
# Procedure, shortened: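 Uninfected HepG2-A16-CD81EGFP cells, 3 × 10^3 per well, 1536-well, plated on prespotted compound at 10 μM final, parasite-free screening media added to match infected plates; puromycin 10 μM positive, DMSO 0.5% negative; run in parallel with 48 h PbLuc assay at 37 °C, 5% CO2; viability by CellTiter-Glo luminescence, normalized to controls.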
row,Structure (SMILES),cytotoxicity at 10 µM [%]
1,CCOC(=O)CCn1cnc2onc(-c3cc(OC)ccc3Cl)c2c1=O,-19
2,COCc1cc(CC2(NC3CCN(C)CC3)COC2)no1,-4.12
3,O=C1N(Cc2ccccn2)C[C@H]2CN(C3CCC3)CCN12,-4.81
4,CC(C)Cc1cc(CC2(NCc3ccco3)COC2)no1,6.25
5,CN(C)C(=O)c1cc(-c2ccncc2)[nH]n1,0.676
6,CCOC(=O)N1[C@@H](c2ccco2)[C@@H](C(=O)O)C[C@]12CCCCNC2=O,-2.98
7,O=C1CN(C(=O)c2ccc(Cl)cc2)CC(O)CN1Cc1cccs1 (stereo not drawn),0.331
8,COCCNC(=O)Cn1cc(OCc2ccccc2)c(=O)cc1CO,-7.44
9,Cn1cccc1C(O)CNC(=O)COc1ccc(Cl)cc1Cl (stereo not drawn),-1.23
10,COc1ccc(-n2nnc(C(N)=O)n2)cc1,8.13
11,COc1ccccc1C(O)Cn1cc(C(=O)NCC2CC2)nn1 (stereo not drawn),-2.62
12,CC(C)NC(=O)N1CCC2(CC1)NC(=O)[C@H]1CN(C(=O)N(C)C)C[C@H]12,-1.66
13,Cc1nc(CN2C(=O)C[C@@H]3[C@@H]2CCN3Cc2cnn(C)c2)cs1,2.44
14,Cc1ccc(N2CC[C@@H]3CN(Cc4c[nH]cn4)C[C@@H]3C2)nn1,7.43
15,Cc1noc(C2CCC3(CCN(C(=O)c4ccnnc4)CC3)O2)n1 (stereo not drawn),6.69
16,COCc1ncn2c1CN(C(=O)Nc1cccc(OC)c1)CC2,12.7
17,O=C(c1ccco1)N1CCOCC2(C1)CN(c1ccoc1)C(=O)CO2 (stereo not drawn),-6.04
18,COCCN1CCO[C@H]2[C@H](OCc3cccc(C)n3)CC[C@@H]21,-1.01
19,CC(C)c1noc(-c2ccnc(-n3cnc(C(=O)O)c3)c2)n1,0.715
20,Cc1ccc(-n2c(O)cc(C)c(C#N)c2=O)c(C)c1,7.75
21,COCCNC(=O)CCc1c(C)nn(-c2nc(C)c(C)c(=O)[nH]2)c1C,11.1
22,CN(C)S(=O)(=O)N1CCC(Oc2ccccn2)CC1,13.6
23,O=C(c1ccccn1)N1Cc2nccn2CC(COc2cccnc2)C1 (stereo not drawn),-9.52

row,Structure (SMILES),cytotoxicity at 10 µM [%]
1,Cn1cccc1C(=O)N1CCN(CC2CC2)c2ncccc2C1,-21.9
2,CN(C)C(=O)COCc1cncc2c1CCN(Cc1nccn1C)C2,-7.61
3,CCOCC1CN(C(=O)N(C)C)Cc2nn(C)cc21 (stereo not drawn),-11.9
4,CC1CCCN(C(=O)c2cc(-c3ccco3)cs2)C1 (stereo not drawn),7
5,NCc1n[nH]c(-c2cccc(F)c2)n1,-167
6,Cc1ccc2cnn(CCC(=O)Nc3c(C)nn(C)c3C)c2c1,-13.4
7,CNc1cc(CCNS(=O)(=O)c2ccccc2)nc(-c2ccccn2)n1,5.13
8,O=C(CCN1CCc2ccccc21)N1C[C@@H](O)[C@H](N2CCOCC2)C1,1.23
9,Cc1c[nH]c(C2COCCN2S(=O)(=O)c2cn[nH]c2)n1 (stereo not drawn),-22.8
10,CS(=O)(=O)NC[C@]1(O)CCN(C(=O)Cc2cccs2)C[C@H]1O,-17.9
11,Cc1cc(C)nc(C2CCN(C(=O)c3c(C)noc3C)C2)n1 (stereo not drawn),-4.34
12,Cc1cc(N(C)C)nc(C2(C)CCCN2C(=O)c2cncnc2C)n1 (stereo not drawn),-11.3
13,CN(C)c1nc2ncc(Cl)cc2cc1C#N,9.54
14,CC(Cc1ccccc1F)C(=O)Nc1ccc(OCCC(N)=O)cc1 (stereo not drawn),-5.56
15,CS(=O)(=O)CCN1CCN(c2ccc(Cl)cn2)CC1,4.13
16,COCCN1CCN(CC(=O)NC2(C#N)CCCC2)CC1,3.5
17,Cc1cccc2nc(CN3CCCC(Cn4ccnn4)C3)cc(=O)n12 (stereo not drawn),3.23
18,Cc1nn(C)c2ncc(NC(=O)N3CCCCCC3)cc12,4.87
19,O=C(c1cc2c(s1)CCC2)N1CCN(c2cnccn2)CC1,1.5
20,O=C(C1COCCO1)N1CCN(CC(F)(F)F)c2ccccc21 (stereo not drawn),7.36
21,CCC(C)(C)NC(=O)c1ccc(NC(=O)NCc2cc(C)on2)cc1,-1.84
22,CCS(=O)(=O)NCC(=O)NC(c1cc(C)sc1C)C(C)C (stereo not drawn),3.77
23,O=C(CN1CCS(=O)(=O)CC1)NC1CCCCc2ccccc21 (stereo not drawn),7.28

row,Structure (SMILES),cytotoxicity at 10 µM [%]
1,CC(=O)NCCNC(=O)c1cc(Br)c2c(c1)OCCO2,-1.54
2,NC(=O)C1CCCN1Cc1cccc(NC(=O)c2cccs2)c1 (stereo not drawn),-12.7
3,CCN(CC)CCNC(=O)c1cnc(-c2ccccc2)nc1,12.4
4,CN(Cc1ccc(N2CCOCC2)cc1)Cc1noc(C(C)(C)C)n1,14
5,Cc1cnn(CCNCC(O)c2ccc3c(c2)OCCO3)c1 (stereo not drawn),3.31
6,Cc1c(C(C)NC(=O)C2CCCC2)cnn1C (stereo not drawn),-10.9
7,COc1ccc(CC(=O)NC2(C#N)CCOCC2)c(Cl)c1,-6.48
8,COc1ccc(CNC(=O)c2ccc(Cl)cc2F)cc1C(=O)O,-1.62
9,O=C(CN1CCCC1Cn1cncn1)Nc1nncs1 (stereo not drawn),5.05
10,Cc1cc(C)n(CC2CN(Cc3cccc(C#N)c3)CCO2)n1 (stereo not drawn),-3.46
11,CCc1nnc2n1CC(CNCc1nc(C)c(C)o1)CC2 (stereo not drawn),-16
12,CCN(C)C(=O)C1(c2ccc(F)cc2F)CCC1,-7.74
13,CCOc1ncccc1CNS(=O)(=O)N1CCOCC1,-10.2
14,Cc1ccc(C(=O)NCC2COCCO2)c(=O)[nH]1 (stereo not drawn),10.9
15,CCC1CN(CC(=O)NC(C)C)CCO1 (stereo not drawn),2.16
16,CNC(=O)c1ccc(NC(=O)NC(C)c2cc(C)oc2C)c(C)c1 (stereo not drawn),-10.6
17,CS(=O)(=O)N1CCOC2(CCCC2)C1,-4.7
18,Cc1nc(-c2ccccc2C)n(CC(=O)NC(C)C)n1,7.47
19,Cc1cc(C#N)ccc1S(=O)(=O)NCc1cnc(N(C)C)n1C,-2.64
20,Cc1nc(CNC(=O)CCN2CCN(c3ccccn3)CC2)oc1C,-4.97
21,COCC(O)CN(C)c1ccnc2cc(F)ccc12 (stereo not drawn),-2.63
22,CC(O)CN1CCC(CN(C)CC(=O)NC2CCOCC2)CC1 (stereo not drawn),-3.33
23,CC(=O)NCCCNCc1cc(F)ccc1Br,-0.595

row,Structure (SMILES),cytotoxicity at 10 µM [%]
1,O=C(NCc1cc[nH]n1)NCC(c1ccccc1Cl)N1CCCC1 (stereo not drawn),14.7
2,Cc1cc(C)n(-c2cncc(NCCNC(=O)CC3CCCC3)n2)n1,-5.71
3,O=C(NCc1ccccc1CN1CCC(O)CC1)Nc1cccnc1,-8.8
4,CC(C)COC(C)C(=O)N1CCN(S(C)(=O)=O)CC1 (stereo not drawn),-5.38
5,CCc1noc(C(C)N(C)CC(=O)Nc2c(C)cccc2C)n1 (stereo not drawn),2.14
6,CCc1nc(CN2CCCN(c3nc4ccccc4o3)CC2)no1,-22.5
7,Cc1nc(NC(=O)CNC(=O)c2c(F)cccc2Cl)n[nH]1,-10.2
8,CCOc1ncccc1NC(=O)c1sccc1C,-16.1
9,CCS(=O)(=O)N1CC[C@H]2O[C@H](c3nnc(C)o3)CC[C@H]21,-75.6
10,CCc1nc(C)sc1C(=O)N1CCN(c2ncccc2C)CC1,1.39
11,Cc1cc(N(C)Cc2c(C)noc2C)n2nc(C)c(C)c2n1,5.44
12,Cc1cccc(CN(Cc2ccccc2)Cc2nccs2)n1,12.4
13,CCc1[nH]c2c(CNC(=O)C3CCC(=O)NC3)cc(C)cc2c1C (stereo not drawn),-3.79
14,Cc1ccc2occ(CN3CCN(c4ncccn4)CC3)c(=O)c2c1,-2.46
15,CCC(O)Cn1cc(C2=CCN(Cc3ccc(OC)cc3)CC2)cn1 (stereo not drawn),-3.94
16,O=C(COCC(F)(F)C(F)F)N1CCC2(CCCN(CCO)C2=O)C1 (stereo not drawn),8.77
17,CCC(O)CNc1nccc(-c2ccc(C)nc2C)n1 (stereo not drawn),-2.92
18,CCCN1CC2(CCN(C)CC2)CC1C(=O)NCCn1cc(C)cn1 (stereo not drawn),-22.9
19,CN(C(=O)CCc1ccncc1)C1CCCN(CCc2ccccc2)C1 (stereo not drawn),-13.5
20,O=C(c1cccc(-c2ccc(F)cc2)c1)N1CCC2(CC1)[C@H](O)C[C@@H]2O,2.37
21,NC(=O)C1CCCN(C(=O)c2ccc(-n3ccnc3)cc2)C1 (stereo not drawn),-4.4
22,CC(c1ccccc1)n1c(SCC(=O)O)nnc1-c1ccccc1Cl (stereo not drawn),1.31
23,CCCC(C)N(C)C(=O)c1nc(S(C)(=O)=O)n2ccccc12 (stereo not drawn),-8.16

row,Structure (SMILES),cytotoxicity at 10 µM [%]
1,Cc1oc(C)c(C(=O)NCc2cccnc2)c1C,5.19
2,Cc1nc(C2CCCN2C(=O)CCCn2cncn2)no1 (stereo not drawn),6.62
3,CN(C(=O)c1ccc(-n2ncc(C#N)c2N)cc1)C1CCCC1,-5.1
4,CN(Cc1ccccn1)CC1CCCN1c1cccnn1 (stereo not drawn),2.43
5,COc1ccc(CC(=O)N2CCCCC2Cn2cccn2)cc1 (stereo not drawn),-11.3
6,CCn1cnnc1CNC(=O)N1CCCCCC1,-7.36
7,COCc1nc(CN2CCOC(CN(C)c3cccnn3)C2)cs1 (stereo not drawn),1.55
8,CC(=O)Nc1nc(C(=O)NC(C)c2cccnc2)cs1 (stereo not drawn),-4.21
9,CC(C)c1noc(C(C)N2CCN(Cc3cccc(C#N)c3)CC2)n1 (stereo not drawn),-14.3
10,COc1ncccc1C(=O)N1CCN(C(=O)Cc2ccccn2)CC1,0.722
11,COc1c(CNCc2ccnc(N3CCCC3)c2)c(C)nn1C,4.31
12,O=C(Cn1cccn1)NCC1(c2ccccc2)CC1,3.13
13,O=C(Nc1cc(F)ccc1OCC1CCCO1)c1ccc(O)nc1 (stereo not drawn),-2.91
14,Cn1ccc(C(=O)N2CCCC(n3cncn3)C2)cc1=O (stereo not drawn),-2.43
15,Cn1cccc1C(=O)N1CCC2(CC1)COC(COc1ccccn1)C2 (stereo not drawn),1.48
16,Cn1cc(C(=O)N[C@H]2CN(Cc3nccs3)[C@@H]3CCCO[C@H]23)cn1,0.893
17,c1cnc(N2CCOC3(COCCN(Cc4cc[nH]n4)C3)C2)nc1 (stereo not drawn),11.8
18,CC1c2ncc(Cn3cncn3)n2CCN1CC1CCOCC1 (stereo not drawn),2.84
19,O=C1[C@@H]2CCN(C3CCOCC3)C[C@@H]2OCCN1Cc1cccnc1,-80
20,Cc1nc(Cn2c3c(ccc2=O)CCN(CC2CC2)CC3)cs1,1.63
21,c1cncc(CN2CC[C@@H]3[C@@H]2CCN3Cc2ccc3c(c2)OCO3)c1,-3.04
